Source: ChEMBL document CHEMBL4699653, “Hydroxamate-Based Selective Macrophage Elastase (MMP-12) Inhibitors and Radiotracers for Molecular Imaging” (J Med Chem, 2020)
The source made the active and inactive calls. The rule behind the calls is not given here.

Columns and labels:
[1] = target: 72 kDa type IV collagenase (Homo sapiens, UniProt P08253); assay: Inhibition of human recombinant MMP2 using Mca-Lys-Pro-Leu-Gly-Leu-Dpa-Ala-Arg-NH2 substrate by spectrophotometry
In short: (§1)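 Fluorogenic cleavage kinetics with 0.2–0.5 nM recombinant human MMP in 50 mM Tris/HCl pH 6.8 with 10 mM CaCl2 at 25 °C. […] Fluorescence is monitored. Ki is derived by the Horovitz–Levitski method, as the mean ± SD of three experiments.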

[2] = target: T1, Matrilysin (Homo sapiens, UniProt P09237); assay: Inhibition of human recombinant MMP7 using Mca-Lys-Pro-Leu-Gly-Leu-Dpa-Ala-Arg-NH2 substrate by spectrophotometry; in short: as §1
T1 sequence (P09237 whole entry): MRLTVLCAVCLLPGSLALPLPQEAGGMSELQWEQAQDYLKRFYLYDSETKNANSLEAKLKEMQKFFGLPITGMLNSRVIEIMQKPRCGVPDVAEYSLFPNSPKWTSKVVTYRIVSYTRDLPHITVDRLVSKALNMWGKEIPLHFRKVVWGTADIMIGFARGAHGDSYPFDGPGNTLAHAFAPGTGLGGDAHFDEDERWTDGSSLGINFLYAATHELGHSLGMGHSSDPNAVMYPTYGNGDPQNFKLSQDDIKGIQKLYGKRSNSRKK

[3] = target: Matrix metalloproteinase-9 (Homo sapiens, UniProt P14780); assay: Inhibition of human recombinant MMP9 using Mca-Lys-Pro-Leu-Gly-Leu-Dpa-Ala-Arg-NH2 substrate by spectrophotometry; in short: as §1
Chain of Matrix metalloproteinase-9 (P14780 whole entry): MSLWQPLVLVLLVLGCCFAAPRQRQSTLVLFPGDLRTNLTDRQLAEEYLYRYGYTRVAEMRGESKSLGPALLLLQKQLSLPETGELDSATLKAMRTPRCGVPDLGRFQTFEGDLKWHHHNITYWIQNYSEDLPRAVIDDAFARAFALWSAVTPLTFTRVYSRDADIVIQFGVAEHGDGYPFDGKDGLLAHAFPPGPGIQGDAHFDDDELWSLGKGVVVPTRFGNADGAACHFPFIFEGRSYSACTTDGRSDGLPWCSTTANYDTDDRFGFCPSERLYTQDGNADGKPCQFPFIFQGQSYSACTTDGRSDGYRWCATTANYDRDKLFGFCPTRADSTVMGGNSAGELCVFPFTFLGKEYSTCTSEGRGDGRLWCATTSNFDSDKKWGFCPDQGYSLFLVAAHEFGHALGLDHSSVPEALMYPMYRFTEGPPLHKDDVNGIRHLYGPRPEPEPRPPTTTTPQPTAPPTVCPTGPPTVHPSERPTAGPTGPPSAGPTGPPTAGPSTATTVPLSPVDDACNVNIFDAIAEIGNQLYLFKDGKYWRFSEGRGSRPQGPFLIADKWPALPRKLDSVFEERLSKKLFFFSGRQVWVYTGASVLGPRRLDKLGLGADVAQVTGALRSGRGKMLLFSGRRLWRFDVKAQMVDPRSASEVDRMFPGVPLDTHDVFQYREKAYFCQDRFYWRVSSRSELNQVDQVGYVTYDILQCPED

[4] = target: Macrophage metalloelastase (Homo sapiens, UniProt P39900); assay: Inhibition of human recombinant MMP12 using Mca-Lys-Pro-Leu-Gly-Leu-Dpa-Ala-Arg-NH2 substrate by spectrophotometry; in short: as §1
Chain of Macrophage metalloelastase (P39900 whole entry): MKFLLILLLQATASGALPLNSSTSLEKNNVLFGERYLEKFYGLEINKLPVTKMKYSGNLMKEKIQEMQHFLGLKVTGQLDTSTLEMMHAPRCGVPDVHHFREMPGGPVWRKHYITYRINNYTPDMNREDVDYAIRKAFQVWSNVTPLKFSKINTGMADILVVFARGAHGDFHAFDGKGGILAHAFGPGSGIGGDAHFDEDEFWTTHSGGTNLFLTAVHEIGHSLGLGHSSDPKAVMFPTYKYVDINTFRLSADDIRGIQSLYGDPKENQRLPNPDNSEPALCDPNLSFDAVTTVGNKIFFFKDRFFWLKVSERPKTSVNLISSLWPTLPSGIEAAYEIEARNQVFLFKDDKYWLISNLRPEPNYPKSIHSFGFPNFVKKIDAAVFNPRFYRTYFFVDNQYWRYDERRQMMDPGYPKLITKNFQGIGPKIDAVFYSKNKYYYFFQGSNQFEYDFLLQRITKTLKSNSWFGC

[5] = target: Collagenase 3 (Homo sapiens, UniProt P45452); assay: Inhibition of human recombinant MMP13 using Mca-Lys-Pro-Leu-Gly-Leu-Dpa-Ala-Arg-NH2 substrate by spectrophotometry; in short: as §1
[6] = target: Macrophage metalloelastase (Mus musculus) (UniProt P34960); assay: Inhibition of mouse recombinant MMP12 using Mca-Lys-Pro-Leu-Gly-Leu-Dpa-Ala-Arg-NH2 substrate by spectrophotometry
Chain of Macrophage metalloelastase (Mus musculus) (P34960 110-473 limits assumed): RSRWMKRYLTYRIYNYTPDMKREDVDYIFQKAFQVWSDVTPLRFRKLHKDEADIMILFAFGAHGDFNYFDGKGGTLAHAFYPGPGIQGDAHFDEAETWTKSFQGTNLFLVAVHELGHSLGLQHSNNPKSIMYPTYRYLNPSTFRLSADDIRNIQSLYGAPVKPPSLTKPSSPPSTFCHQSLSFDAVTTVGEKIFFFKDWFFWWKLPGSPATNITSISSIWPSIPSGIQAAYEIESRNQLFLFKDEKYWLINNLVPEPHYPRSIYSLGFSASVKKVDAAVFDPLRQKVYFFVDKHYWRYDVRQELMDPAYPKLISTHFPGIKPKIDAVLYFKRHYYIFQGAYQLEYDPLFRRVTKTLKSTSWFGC

[7] = organism: Homo sapiens; assay: Selectivity index, ratio of Ki for inhibition of human recombinant MMP9 for Ki for inhibition of human recombinant MMP12
[8] = organism: Homo sapiens; assay: Selectivity index, ratio of Ki for inhibition of human recombinant MMP7 for Ki for inhibition of human recombinant MMP12
[9] = organism: Homo sapiens; assay: Selectivity index, ratio of Ki for inhibition of human recombinant MMP13 for Ki for inhibition of human recombinant MMP12

Chain of 72 kDa type IV collagenase (P08253 whole entry): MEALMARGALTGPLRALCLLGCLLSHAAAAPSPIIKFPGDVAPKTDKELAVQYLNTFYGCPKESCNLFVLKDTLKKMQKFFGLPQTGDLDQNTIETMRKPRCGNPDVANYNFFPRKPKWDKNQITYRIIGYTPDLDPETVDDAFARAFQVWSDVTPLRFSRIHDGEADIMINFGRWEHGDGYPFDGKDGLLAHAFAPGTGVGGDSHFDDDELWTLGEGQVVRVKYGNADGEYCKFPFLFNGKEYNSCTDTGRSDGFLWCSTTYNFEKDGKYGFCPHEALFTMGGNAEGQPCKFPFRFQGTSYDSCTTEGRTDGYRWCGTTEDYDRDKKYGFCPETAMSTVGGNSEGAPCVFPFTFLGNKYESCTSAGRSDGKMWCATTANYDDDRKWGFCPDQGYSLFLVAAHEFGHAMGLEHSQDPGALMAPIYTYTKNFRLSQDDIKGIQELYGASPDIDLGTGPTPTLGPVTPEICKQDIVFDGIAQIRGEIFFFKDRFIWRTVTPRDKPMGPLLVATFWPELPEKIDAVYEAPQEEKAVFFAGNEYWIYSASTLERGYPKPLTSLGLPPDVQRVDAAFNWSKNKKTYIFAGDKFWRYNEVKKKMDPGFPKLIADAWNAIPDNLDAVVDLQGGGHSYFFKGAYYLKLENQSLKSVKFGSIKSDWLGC

Compound | Ki [1] | Ki [2] | Ki [3] | Ki [4] | Ki [5] | inhibition (qualitative) [6] | Ratio Ki [7] | Ratio Ki [8] | Ratio Ki [9]
CC(C)C[C@H]1C(=O)N[C@H](C(=O)O)Cc2ccc(cc2)OCCC[C@@H]1C(=O)NO | 300 nM | 39 nM | 1100 nM | 1.1 nM | 31 nM | Active | – | – | –
CC(C)C[C@H](CC(=O)NO)C(=O)N[C@@H](Cc1ccccc1)C(=O)O | 164 nM | 323 nM | 125 nM | 11.8 nM | 81 nM | Active | – | – | –
CC(C)C[C@H](CC(=O)NO)C(=O)N[C@@H](Cc1ccc(OCCNC(=O)c2ccc(NN)nc2)cc1)C(=O)O | > 5000 nM | > 5000 nM | 155 nM | 8.9 nM | > 5000 nM | Active | 17 | – | –
CC(C)C[C@H]1C(=O)N[C@H](C(=O)N[C@@H](CCC(=O)O)C(=O)O)Cc2ccc(cc2)OCCC[C@@H]1C(=O)NO | 396 nM | 14.6 nM | 2110 nM | 1.2 nM | 89 nM | Active | – | 12 | 74
CNC(=O)[C@H](CCCNC(=N)N)NC(=O)[C@@H]1Cc2ccc(cc2)OCCC[C@H](C(=O)NO)[C@@H](CC(C)C)C(=O)N1 | – | – | – | – | – | Active | – | – | –
CC(C)C[C@H](CC(=O)NO)C(=O)N[C@@H](Cc1ccccc1)C(=O)N[C@@H](CCC(=O)O)C(=O)NCCNC(=O)c1ccc(NN)nc1 | 222 nM | 615 nM | 1300 nM | 7.5 nM | 78 nM | Active | – | – | –
